Only some compounds are listed: those with a hit (about 2.2% of all), similar ones and a draw of the others.
DENV2 CPE rescue = inhibitors of DENV2 cytopathic effect, primary screen, cell-based, plate reader, single concentration | DENV2-infected cells, cytopathic effect rescue | CPE inhibition, % at 9.99 µM | 350,000 tested, 1.7% active; in the data active means CPE inhibition above about 20%, passing the limit was not always enough; inconclusive means no clear call, values can overlap the other calls; tested in BHK-21 cells;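 further: 0% = median of neutral control wells and 100% = median of positive control wells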
C2C12 statin = suppressors of statin myotoxicity in C2C12 myotubes, primary screen, cell-based, single point, plate reader; C2C12 myotubes + simvastatin, ATP luminescence, 48 h; scaled: DMSO 0, geranylgeraniol control 100; rescue of ATP level, % at 7.49 µM; 330,000 tested, 0.78% active;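 active means mean ATP rescue above about 67%, or every replicate alone reaching that limit, limit read from the data, passing the limit was not always enough; inconclusive means no clear call, values can overlap the other calls; inactive means mean under the limit and some replicate under it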;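 further: myotubes were challenged with 10 µM simvastatin during compound exposure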
E-sel inducer = E-selectin induction in HUVECs, primary screen, imaging, HUVEC, immunofluorescence imaging, single point | AID 686992, 2013 | normalized: neutral wells 0, TNF-alpha wells 100 | 260,000 tested, 0.37% active | activation, % at 7.58 µM | P16581;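 active means mean E-selectin-positive cell signal at least 10% of the positive control, reached in at least 60% of replicates, without over 20% cell loss; inconclusive means no rule given, readout overlaps actives, possibly toxicity-flagged; inactive means the rest, including those meeting only one limit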
Target sequence (P16581 whole entry, looked up): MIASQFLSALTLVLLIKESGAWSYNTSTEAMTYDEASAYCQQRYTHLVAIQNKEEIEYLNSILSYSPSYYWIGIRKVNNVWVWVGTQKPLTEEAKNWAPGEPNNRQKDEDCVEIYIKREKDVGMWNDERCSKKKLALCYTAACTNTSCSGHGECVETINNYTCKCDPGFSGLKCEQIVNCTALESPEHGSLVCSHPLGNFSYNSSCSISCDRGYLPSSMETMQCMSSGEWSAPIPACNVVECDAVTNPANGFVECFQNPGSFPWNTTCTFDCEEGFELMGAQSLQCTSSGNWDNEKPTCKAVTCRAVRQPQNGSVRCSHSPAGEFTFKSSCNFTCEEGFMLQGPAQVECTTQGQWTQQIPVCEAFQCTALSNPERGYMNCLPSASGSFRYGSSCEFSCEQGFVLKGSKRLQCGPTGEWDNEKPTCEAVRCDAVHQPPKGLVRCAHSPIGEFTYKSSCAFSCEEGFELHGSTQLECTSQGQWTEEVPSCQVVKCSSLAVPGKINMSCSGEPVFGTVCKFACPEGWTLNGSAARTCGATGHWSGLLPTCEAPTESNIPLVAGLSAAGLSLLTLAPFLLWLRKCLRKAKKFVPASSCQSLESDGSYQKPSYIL
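Assay system: HUVEC, human umbilical vein endothelial cells / Amount: 3,000 HUVEC/well / Controls: TNF-alpha positive control, DMSO neutral control / Compound dosing: single concentration / Medium: EGM-2 over gelatin coat / Evaluation: percent E-selectin-positive cells / Signal: immunofluorescence imaging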
* hit, by the source's call; ? = inconclusive; · = no result given.

SMILES	DENV2 CPE rescue	C2C12 statin	E-sel inducer
Cc1ccc(S(=O)(=O)N(C)C[C@@H]2OCCCC[C@H](C)Oc3ccc(NS(=O)(=O)c4cccs4)cc3C(=O)N([C@@H](C)CO)C[C@@H]2C)cc1	0.2	·	·
Cc1cc(C(=O)Nc2cccc3c2O[C@H](CN(C)C(=O)NC2CCCCC2)[C@@H](C)CN([C@H](C)CO)C3=O)n(C)n1	37.3*	10.2	-2.8
COc1cccc(-c2ccc3n(c2=O)C[C@@H]2[C@@H](CO)[C@H](C(=O)NC4CCCC4)N[C@H]32)c1	1.8	1.3	-0.2
COc1ccc(-c2cnc3c(NC(C)=O)cc(-c4cccc(NS(C)(=O)=O)c4)cn23)cc1OC	8.1	-6.8	0.0
Cn1ccc2c(N3CCOCC3)cc3c(c21)C1CCC3O1 (configuration not stated)	48.0*	0.4	-1.6
C[C@H](CO)N1C[C@H](C)[C@@H](CN(C)S(=O)(=O)c2ccc(Cl)cc2)Oc2c(NS(=O)(=O)c3ccc(F)cc3)cccc2C1=O	19.2	·	0.0
Cc1ccc(S(=O)(=O)Nc2ccc3c(c2)CC(=O)N([C@@H](C)CO)C[C@H](C)[C@H](CN(C)Cc2ccc(-c4ccccc4)cc2)O3)cc1	?	15.6	0.1
COc1ccc(NC(=O)N(C)C[C@H]2Oc3ccc(NC(=O)Nc4ccc(F)cc4)cc3C(=O)N([C@H](C)CO)C[C@H]2C)cc1	-11.6	-21.5	-0.1
O=C(C[C@@H]1CC[C@@H](NC(=O)C2CCC2)[C@H](CO)O1)Nc1nccs1	-5.8	-10.7	-0.4
C[C@H](CO)N1C[C@H](C)[C@H](CN(C)C(=O)Nc2ccccc2)Oc2c(NS(=O)(=O)c3ccccc3)cccc2C1=O	-6.5	-24.5	·
CN(CC(=O)Nc1cccc(F)c1)C(=O)c1ccccc1CCc1ccccc1	69.2*	-44.9	·
CNc1c(NS(=O)(=O)c2ccc(OC)cc2)c(=O)oc2ccccc12	7.2	-0.3	0.5
Cc1cc2c3c(c1)C(C)(c1ccccc1)CC(C)(C)N3C(=O)C21C(C#N)=C(N)OC2=C1C(=O)CC(C)(C)C2 (configuration not stated)	·	34.8	·
O=C(c1ccccc1)N1C[C@H]2[C@@H](c3ccccc31)[C@H](CO)N2C(=O)c1ccccn1	25.2*	-10.2	-0.1
COc1ccc(S(=O)(=O)N(C)C[C@H]2Oc3ccc(NC(=O)CCC(F)(F)F)cc3C(=O)N([C@@H](C)CO)C[C@H]2C)cc1	0.8	-0.3	-29.0
Cc1cc(C(F)(F)F)nn1CC(=O)NCc1ccco1	-0.2	3.0	0.0
CCCCCC(=O)N1C[C@@H](O)[C@H](n2cc(C3CC3)nn2)C[C@@H]1c1ccccc1	-6.9	-2.6	0.6
CC(C)NC(=O)N1CC2(C1)[C@H](c1ccccc1)[C@H](CO)N2Cc1cccnc1	-6.7	·	-0.3
C[C@@H]1CN([C@@H](C)CO)C(=O)c2cc(NC(=O)CCCN(C)C)ccc2O[C@@H](C)CCCCO[C@@H]1CN(C)S(C)(=O)=O	9.5	5.8	0.1
COc1cccc(NC(=O)N2CCc3nc(Nc4cc(Cl)cc(Cl)c4)ncc3C2)c1	1.1	11.8	0.1
CN(C)N1C(=O)CC(C)(c2ccc([N+](=O)[O-])cc2)C1=O (configuration not stated)	-12.6	114.1*	-0.1
COc1cc(CN2CC3(CN(S(=O)(=O)c4cccc(F)c4)C3)c3c([nH]c4cc(OC)ccc34)[C@H]2CO)cc(OC)c1	0.5	·	-0.1
Cc1ccc(S(=O)(=O)N(C)C[C@@H]2OCCCC[C@@H](C)Oc3ccc(NS(C)(=O)=O)cc3C(=O)N([C@H](C)CO)C[C@@H]2C)cc1	-2.4	·	-0.1
COC(=O)CN1C(=O)[C@H]2[C@@H](/C=C/c3ccccc3)N3C(=O)CN(Cc4ccccc4)C(=O)[C@@]3(C)[C@H]2C1=O	50.1*	-0.8	0.3
Cc1ccc2nc(NC(=O)CN3CCOCC3)sc2c1	·	13.1	·
SMILES	DENV2 CPE rescue	C2C12 statin	E-sel inducer
O=C(CCc1nnc2n(Cc3ccc(Cl)cc3)c(=O)c3ccccc3n12)N1CCN(c2ccccn2)CC1	·	-13.3	·
CN(C)C(=O)c1ccc(-c2ccc([C@H]3[C@@H](C#N)N(C(=O)C4CCCC4)[C@H]3CO)cc2)cc1	21.5*	-7.0	-0.6
O=C(NCc1ccccn1)Nc1ccccc1	3.2	10.0	2.8
COC(=O)[C@H]1[C@H](CO)[C@H]2Cn3c(ccc(-c4ccccc4)c3=O)[C@H]2N1CC1CCCCC1	45.4*	37.0	-0.5
O=C(Nc1cc(F)ccc1F)N[C@H]1CC[C@@H](CCNC(=O)c2cnccn2)O[C@@H]1CO	-7.1	-11.0	-0.5
Cc1ccc(N(C(=O)Cn2nnc3ccccc32)C(C(=O)NCc2ccco2)c2ccc(C)o2)cc1 (configuration not stated)	·	130.4*	·
O=C([C@H]1[C@H](CO)[C@H]2Cn3c(ccc(C4=CCCCC4)c3=O)[C@H]2N1Cc1nccs1)N1CCOCC1	1.0	18.1	-0.1
CNc1oc(-c2cccs2)nc1S(=O)(=O)c1ccccc1	-9.0	·	2.1
CNC[C@@H]1Oc2c(NC(=O)Nc3ccccc3)cccc2C(=O)N([C@H](C)CO)C[C@@H]1C	0.8	28.3	-0.2
Cc1ccc(NC(=O)CCN2CCN(CCO)CC2)cc1Br	20.4*	-3.6	·
C[C@H]1CN([C@@H](C)CO)C(=O)Cc2cc(NS(=O)(=O)c3ccccc3)ccc2O[C@@H]1CN(C)Cc1ccccc1	-14.1	43.8	-0.4
CO[C@H]1CN(C)C(=O)c2ccc(NC(C)=O)cc2OC[C@H](C)NC[C@@H]1C	9.8	-6.8	-0.1
CCN1CCC(N2CCN(c3ccc(F)cc3)CC2)CC1	28.4*	-11.3	0.0
CO[C@H]1CN(C)C(=O)c2cc(NC(=O)c3cnccn3)ccc2OC[C@H](C)NC[C@H]1C	26.8*	-2.7	0.0
COc1ccc(NC(=O)N(C)C[C@@H]2Oc3ccc(NC(=O)CCC(F)(F)F)cc3CC(=O)N([C@H](C)CO)C[C@H]2C)cc1	·	-16.7	-0.1
COc1ccccc1CN1[C@H](CO)[C@@H](c2ccccc2)C12CN(C(=O)c1ccccn1)C2	88.6*	·	-0.3
CCC(=O)Nc1ccc2c(c1)C(=O)N(C)[C@@H]1CC[C@H](CC(=O)NCCc3ccccc3)O[C@@H]1CO2	1.8	-1.2	0.2
CNC[C@@H]1Oc2ccc(NC(=O)Cn3cnnn3)cc2C(=O)N([C@H](C)CO)C[C@H]1C	0.3	32.5	0.1

Compound activity: PubChem, Broad Institute
